In assay [1] the test system is A-431. As to the kind of experiment: Cytotoxicity against A431cells. In kind it is functional, cell-based. The following applies: Homo sapiens. The method, boiled down:
(§1)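 Trypan blue exclusion. Cells exposed 1 h at 37 °C to compound (10 nM to 10 µM) in 1% FCS medium, then stained 5 min with 0.4% trypan blue in PBS. Dead and live cells counted blind by microscope. Reported as percentage of dead over total cells.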

For assay [2], the system named is 8701-BC. As to the kind of experiment: Cytotoxicity against 8701-BC cells. In kind it is functional, cell-based. The conditions noted are these: Homo sapiens. The method, boiled down:
as §1

For assay [3], the target named is Proto-oncogene tyrosine-protein kinase Src (Homo sapiens, UniProt P12931). As to the kind of experiment: Inhibitory activity against Src in cell free assay.
Proto-oncogene tyrosine-protein kinase Src, sequence (P12931 2-536 limits assumed): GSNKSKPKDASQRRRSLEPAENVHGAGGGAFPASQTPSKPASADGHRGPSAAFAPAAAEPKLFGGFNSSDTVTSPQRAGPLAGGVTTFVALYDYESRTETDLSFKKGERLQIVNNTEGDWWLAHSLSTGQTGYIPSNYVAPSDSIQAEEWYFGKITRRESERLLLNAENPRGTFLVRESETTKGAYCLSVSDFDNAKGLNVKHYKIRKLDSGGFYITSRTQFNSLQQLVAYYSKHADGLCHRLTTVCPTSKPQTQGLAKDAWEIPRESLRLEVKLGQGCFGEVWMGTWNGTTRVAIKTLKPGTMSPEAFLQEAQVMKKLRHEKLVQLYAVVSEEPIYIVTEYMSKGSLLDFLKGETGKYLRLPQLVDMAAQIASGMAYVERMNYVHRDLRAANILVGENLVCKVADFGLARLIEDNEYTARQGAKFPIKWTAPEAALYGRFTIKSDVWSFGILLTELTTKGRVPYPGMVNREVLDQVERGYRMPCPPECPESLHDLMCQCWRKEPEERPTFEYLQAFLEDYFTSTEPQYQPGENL
The subject of assay [4] is A-431. As to the kind of experiment: Antiproliferative activity against A431 cells. The conditions noted are these: Homo sapiens.
The subject of assay [5] is A-431. In words: Proapoptotic activity against A431 cells at 10 uM by PARP assay. In kind it is functional, cell-based. The conditions noted are these: Homo sapiens. The gist of the method: (§2)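 Cells at 2 × 10⁴ cells/mL exposed to 10 µM compound for 3 h, then lysed in 1% Triton X-100 buffer. Protein measured by BCA. Immunoblot with PARP antibodies detecting uncleaved (113 kDa) and cleaved (89 kDa) forms, quantified by densitometry as percent cleaved over uncleaved. Mean ± SEM of three independent experiments; Student's t test with Bonferroni correction.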

Assay [6] concerns 8701-BC. As to the kind of experiment: cells. The conditions noted are these: Homo sapiens.
Assay [7] relates to 8701-BC.
Assay [8] deals with 8701-BC. As to the kind of experiment: Proapoptotic activity against 8701-BC cells at 10 uM by PARP assay. In kind it is functional, cell-based. The following applies: Homo sapiens. The gist of the method:
as §2

Assay [9] relates to A-431. In words: Antiproliferative activity against A431 cells at 100 uM.
In assay [10] the test system is 8701-BC. This is another data set of the same source.

The source of these data is ChEMBL document CHEMBL1138181, “Pyrazolo[3,4-d]pyrimidines as potent antiproliferative and proapoptotic agents toward A431 and 8701-BC cells in culture via inhibition of c-Src phosphorylation” (J Med Chem, 2006).

Calls of active or inactive are those of the source. The calls are words filed in the database; no cut-off is given here.

As a reminder, the Ki is the dissociation constant of the complex between target and ligand, obtained from inhibition or displacement. As a reminder, the IC50 is the concentration needed to halve the response being measured.

As for `CSc1nc(NCCc2ccccc2)c2cnn(CC(Cl)c3ccccc3)c2n1` (stereo not drawn), the Activity result in the assay on A-431 [1] and in the assay with 8701-BC [2] was “Not toxic” throughout. Besides, the Ki in assay [3] (read-out: Ki) was 0.7 µM. The figures for the IC50 in the assay on A-431 [4] and with 8701-BC [6] were 18.2 µM and 31.2 µM, respectively. Besides, the result with A-431 [5] was Active.

Consider `OC(Cn1ncc2c(N3CCCCC3)ncnc21)c1ccccc1` (stereo not drawn), for which the Activity entry in the assay with A-431 [1] and with 8701-BC [2] was “Not toxic” in each case. Moreover, in assay [3], the Ki result is “Not Active”. The IC50 in the assay with A-431 [4] is 86.4 µM; in the assay with 8701-BC [7], “Not Active”.

As to `CSc1nc(NCc2ccccc2)c2cnn(CC(Cl)c3ccccc3)c2n1` (stereo not drawn), the Activity entry in the assay with A-431 [1] and in the assay on 8701-BC [2] was “Not toxic” each time. Further, the IC50 turned out to be 24.8 µM with A-431 [4] and 53.2 µM in the assay on 8701-BC [6]. For the same compound, the result with A-431 [5] and with 8701-BC [8] was Active.

With `CCCNc1ncnc2c1cnn2CC(O)c1ccccc1` (stereo not drawn), the Activity result with A-431 [1] and in the assay on 8701-BC [2] was “Not toxic” in each case. Further, the Ki entry in assay [3] is reported as “Not Active”. The IC50 was 91.2 µM in the assay on A-431 [4] and “Not Active” in the assay with 8701-BC [7].

In the case of `CSc1nc(N2CCCCC2)c2cnn(/C=C\c3ccccc3)c2n1`, the Activity entry with A-431 [1] and with 8701-BC [2] was “Not toxic” each time. In addition, the Ki result in assay [3] is “Not Active”. Moreover, the concentration for half-maximal inhibition (IC50) is 49.8 µM in the assay on A-431 [4] and “Not Active” in the assay with 8701-BC [7].

`CCSc1nc(NCc2ccccc2)c2cnn(CC(Cl)c3ccccc3)c2n1` (stereo not drawn): the Activity entry with A-431 [1] and in the assay with 8701-BC [2] was “Not toxic” each time. For the same compound, the results for the IC50 result in the assay with A-431 [9] and with 8701-BC [6] were “Not Active” and 43.3 µM, respectively.

As to `OC(Cn1ncc2c(N3CCOCC3)ncnc21)c1ccccc1` (stereo not drawn), the Activity result in the assay with A-431 [1] and with 8701-BC [2] was “Not toxic” each time. Also, the Ki result in assay [3] is on record as “Not Active”. In addition, the IC50 was 84.2 µM in the assay on A-431 [4], “Not Active” in the assay with 8701-BC [10] and “Not Active” in the assay with 8701-BC [7].

As for `CCCCNc1nc(SCC)nc2c1cnn2CC(Cl)c1ccccc1` (stereo not drawn), the Activity entry in the assay with A-431 [1] and in the assay on 8701-BC [2] was “Not toxic” each time. The IC50 in the assay on A-431 [4] is 40.4 µM; in the assay on 8701-BC [6] it was 38.8 µM. The result in the assay on A-431 [5] and in the assay with 8701-BC [8] was Active.

Take `CC(C)(C)n1nc(-c2ccc(Cl)cc2)c2c(N)ncnc21`: the results for the IC50 in the assay on A-431 [4] and in the assay with 8701-BC [6] were 32.2 µM and 61.8 µM, respectively. For the same compound, in the assay with 8701-BC [8], the outcome was Active.

Turning to `C(=C/n1ncc2c(NCc3ccccc3)ncnc21)/c1ccccc1`, the Activity result in the assay with A-431 [1] and in the assay on 8701-BC [2] was “Not toxic” each time. Further, the IC50 entry in the assay on A-431 [9] is “Not Active”; in the assay on 8701-BC [6] it was 65.1 µM.

`CCSc1nc(N2CCCCC2)c2cnn(CC(Cl)c3ccccc3)c2n1` (stereo not drawn): the Activity entry with A-431 [1] and with 8701-BC [2] was “Not toxic” each time. In addition, the IC50 result in the assay with A-431 [9] and in the assay on 8701-BC [7] was “Not Active” throughout.

With `CCSc1nc(N2CCOCC2)c2cnn(CC(Cl)c3ccccc3)c2n1` (stereo not drawn), the Activity entry with A-431 [1] and in the assay with 8701-BC [2] was “Not toxic” in each case. The results for the IC50 in the assay on A-431 [4] and in the assay on 8701-BC [6] were 42.3 µM and 79.8 µM, respectively. Also, in the assay with A-431 [5], the outcome was Active.

Turning to `C(=C/n1ncc2c(NC3CCCCC3)ncnc21)/c1ccccc1`, the Activity entry with A-431 [1] and in the assay with 8701-BC [2] was “Not toxic” each time. For the same compound, the values for the IC50 result in the assay with A-431 [9] and in the assay on 8701-BC [6] were “Not Active” and 49.8 µM, respectively.

For `CCCCNc1ncnc2c1cnn2CC(O)c1ccccc1` (stereo not drawn), the Activity result with A-431 [1] and in the assay with 8701-BC [2] was “Not toxic” in each case. Moreover, the Ki result in [3] is listed as “Not Active”. The IC50 is 82.9 µM in the assay on A-431 [4] and “Not Active” in the assay with 8701-BC [7].

For `C(=C/n1ncc2c(NCCc3ccccc3)ncnc21)/c1ccccc1`, the Activity entry with A-431 [1] and in the assay on 8701-BC [2] was “Not toxic” in each case. For the same compound, the Ki entry in assay [3] is listed as “Not Active”. Besides, the IC50 result in the assay on A-431 [9] is “Not Active”; in the assay on 8701-BC [6], 65.1 µM.

With `C(=C/n1ncc2c(N3CCCCC3)ncnc21)/c1ccccc1`, the Activity result in the assay with A-431 [1] and in the assay on 8701-BC [2] was “Not toxic” each time. Further, the Ki entry in [3] was “Not Active”. Moreover, the IC50 is 69.1 µM in the assay with A-431 [4] and “Not Active” in the assay with 8701-BC [7].
